According to ChEMBL document CHEMBL4382215, “Synthesis of new ent-labdane diterpene derivatives from andrographolide and evaluation of their anti-inflammatory activities” (Eur J Med Chem, 2019):
pIC50: −log10 of the molar value. The source made the active and inactive calls. The rule behind the calls is not given here.

How the values were obtained:
[1] = test system: RAW264.7; experiment: Antiinflammatory activity in mouse RAW264.7 cells assessed as inhibition of LPS-induced nitric oxide production preincubated for 3 hrs followed by LPS addition and measured after 24 hrs by griess assay; assay type: functional, cell-based
Summary of the method: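 RAW264.7 cells in 96-well plates were exposed to compounds over 0–100 µM for 3 h, then to LPS 1 µg/mL for 24 h. Controls were DMSO without LPS (vehicle) and DMSO with LPS (model). Nitrite in the medium was read with Griess reagent at 540 nm. Percent inhibition was calculated and IC50 derived; hydrocortisone was the positive control.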

[2] = test system: RAW264.7; experiment: Antiinflammatory activity in mouse RAW264.7 cells assessed as inhibition of LPS-induced COX2 expression at 5 to 20 uM preincubated for 3 hrs followed by LPS addition and measured after 24 hrs by Western blot analysis; assay type: functional, cell-based
Summary of the method: (§1)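 RAW264.7 cells in 6-well plates were pretreated as for ELISA, then given LPS 1 µg/mL for 24 h and lysed with protease inhibitors. 30 µg total protein was run on 10% SDS-PAGE and blotted to nitrocellulose, blocked in 5% skim milk, and probed overnight at 4 °C. Primary antibodies were iNOS 1:200; COX-2, NF-κB, IκBα and p-IκBα 1:2000; β-actin 1:2000 as reference. Detection used HRP secondary and ECL; data from ≥3 independent experiments.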

[3] = target: T1, NF-kappa-B inhibitor alpha (Mus musculus) (UniProt Q9Z1E3); experiment: Inhibition of LPS-induced IkappaBalpha phosphorylation in mouse RAW264.7 cells at 5 to 20 uM preincubated for 3 hrs followed by LPS addition and measured after 24 hrs by Western blot analysis; assay type: cell-based; summary of the method: as §1
T1 sequence (whole entry): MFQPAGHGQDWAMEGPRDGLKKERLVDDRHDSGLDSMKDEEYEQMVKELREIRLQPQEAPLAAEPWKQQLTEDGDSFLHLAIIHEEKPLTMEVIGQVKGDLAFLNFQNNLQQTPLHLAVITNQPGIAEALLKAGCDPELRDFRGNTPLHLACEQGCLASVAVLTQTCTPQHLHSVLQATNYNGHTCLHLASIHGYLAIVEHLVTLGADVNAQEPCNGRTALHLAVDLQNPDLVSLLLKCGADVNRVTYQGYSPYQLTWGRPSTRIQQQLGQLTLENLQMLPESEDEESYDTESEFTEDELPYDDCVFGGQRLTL

[4] = test system: RAW264.7; experiment: Antiinflammatory activity in mouse RAW264.7 cells assessed as inhibition of LPS-induced IL1beta production preincubated for 3 hrs followed by LPS addition and measured after 24 hrs by ELISA; assay type: functional, cell-based
Summary of the method: (§2)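 Cells in 96-well plates were pretreated with DMSO or compound at 5, 10 and 20 µM for 3 h, then stimulated with LPS 1 µg/mL for 24 h. IL-1β and IL-6 in the medium were quantified by commercial ELISA, with OD read at […]. Results are mean ± SD of at least three independent experiments.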

[5] = target: Transcription factor p65 (Mus musculus) (UniProt Q04207); experiment: Inhibition of LPS-induced NFkappaB p65 nuclear translocation in mouse RAW264.7 cells at 10 uM preincubated for 2 hrs followed by LPS-stimulation and measured after 12 hrs by DAPI staining based immunofluorescence microscopic analysis; assay type: cell-based
Transcription factor p65 (Mus musculus), sequence (Q04207 whole entry): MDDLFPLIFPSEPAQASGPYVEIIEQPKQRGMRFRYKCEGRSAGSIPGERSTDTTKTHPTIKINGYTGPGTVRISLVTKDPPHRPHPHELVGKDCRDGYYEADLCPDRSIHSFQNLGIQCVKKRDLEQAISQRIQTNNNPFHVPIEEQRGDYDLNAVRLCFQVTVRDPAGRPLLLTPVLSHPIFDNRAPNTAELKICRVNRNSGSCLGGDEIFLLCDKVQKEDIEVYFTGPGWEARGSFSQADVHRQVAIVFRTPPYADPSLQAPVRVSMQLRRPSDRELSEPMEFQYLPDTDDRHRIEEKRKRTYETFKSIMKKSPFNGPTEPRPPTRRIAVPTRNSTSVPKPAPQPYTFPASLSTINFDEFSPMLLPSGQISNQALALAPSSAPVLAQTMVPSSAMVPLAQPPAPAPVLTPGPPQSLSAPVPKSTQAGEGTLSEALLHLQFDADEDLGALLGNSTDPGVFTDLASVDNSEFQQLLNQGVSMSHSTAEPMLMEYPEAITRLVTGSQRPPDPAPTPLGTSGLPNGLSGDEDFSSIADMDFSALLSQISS
Summary of the method: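 Cells grown in glass chambers were pretreated with DMSO or compound for 2 h, then given LPS 1 µg/mL for 12 h. They were fixed in 4% paraformaldehyde for 15 min, permeabilized with 0.25% Triton X-100, and labelled with p65 antibody plus AlexaFluor488 secondary. Nuclei were stained with DAPI at 37 °C for 30 min in the dark, and cells were imaged by fluorescence microscopy.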

[6] = test system: RAW264.7; experiment: Antiinflammatory activity in mouse RAW264.7 cells assessed as inhibition of LPS-induced iNOS expression at 5 to 20 uM preincubated for 3 hrs followed by LPS addition and measured after 24 hrs by Western blot analysis; assay type: functional; summary of the method: as §1
[7] = test system: RAW264.7; experiment: Antiinflammatory activity in mouse RAW264.7 cells assessed as inhibition of LPS-induced IL6 production preincubated for 3 hrs followed by LPS addition and measured after 24 hrs by ELISA; assay type: functional, cell-based; summary of the method: as §2
[8] = test system: RAW264.7; experiment: Cytotoxicity against mouse RAW264.7 cells assessed as effect on cell viability at 3.125 to 100 uM after 24 hrs by CCK8 assay; assay type: cell-based; conditions: raw264.7, 24 h
Summary of the method: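 Cells were grown in DMEM with 10% FBS and penicillin/streptomycin at 37 °C, 5% CO2. For the assay they were seeded at 5×10^4 cells/well and exposed in serum-free medium to a range of compound concentrations for 24 h, with DMSO as vehicle. Viability was read by CCK-8, in triplicate.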

[9] = test system: RAW264.7; experiment: Inhibition of LPS-induced IkappaBalpha expression in mouse RAW264.7 cells at 5 to 20 uM preincubated for 3 hrs followed by LPS addition and measured after 24 hrs by Western blot analysis; assay type: functional, cell-based; summary of the method: as §1
[10] = test system: RAW264.7; experiment: Inhibition of LPS-induced NFkappaB expression in mouse RAW264.7 cells at 5 to 20 uM preincubated for 3 hrs followed by LPS addition and measured after 24 hrs by Western blot analysis; assay type: functional, cell-based; summary of the method: as §1

Row | SMILES | pIC50 [1] | also measured
1 | C=C1CCC2[C@](C)(CO)[C@H](O)CC[C@@]2(C)[C@@H]1CCn1cnc2c(N)ncnc21 (stereo partly drawn) | < 4.00 | 
2 | C=C1CCC2[C@](C)(CO)[C@H](O)CC[C@@]2(C)[C@@H]1CCOc1ccc(C(C)(C)C)cc1 (stereo partly drawn) | 4.45 | 
3 | C=C1CCC2[C@](C)(CO)[C@H](O)CC[C@@]2(C)[C@@H]1CCn1ccc(=O)[nH]c1=O (stereo partly drawn) | < 4.00 | 
4 | C=C1CCC2[C@](C)(CO)[C@H](O)CC[C@@]2(C)[C@@H]1CCn1c(N)nccc1=O (stereo partly drawn) | < 4.00 | 
5 | C=C1CCC2[C@](C)(CO)[C@H](O)CC[C@@]2(C)[C@@H]1CCn1cncn1 (stereo partly drawn) | < 4.00 | 
6 | C=C1CCC2[C@](C)(CO)[C@H](O)CC[C@@]2(C)[C@@H]1CCOC(=O)c1ccccc1[N+](=O)[O-] (stereo partly drawn) | 4.45 | 
7 | C=C1CCC2[C@](C)(CO)[C@H](O)CC[C@@]2(C)[C@@H]1CCOc1ccc2ccc(=O)oc2c1 (stereo partly drawn) | < 4.30 | 
8 | C=C1CC[C@@H]2[C@](C)(CO)[C@H](O)CC[C@@]2(C)[C@@H]1C/C=C1/C(=O)OC[C@H]1O [ANDROGRAPHOLIDE] | 5.06 | 
9 | C=C1CCC2[C@](C)(CO)[C@H](O)CC[C@@]2(C)[C@@H]1CCOC(=O)c1ccc([N+](=O)[O-])cc1 (stereo partly drawn) | 4.43 | 
10 | C=C1CCC2[C@](C)(CO)[C@H](O)CC[C@@]2(C)[C@@H]1CCOc1ccc([N+](=O)[O-])cc1 (stereo partly drawn) | 5.47 | inhibition [2]: Active; inhibition [3]: Active; inhibition [4]: Dose-dependent effect; inhibition [5]: Active; inhibition (INH) [6]: 100%; inhibition [7]: Dose-dependent effect; Activity [8]: Non-Toxic; inhibition [9]: Active; inhibition [10]: Active
11 | C=C1CCC2[C@](C)(CO)[C@H](O)CC[C@@]2(C)[C@@H]1CCOC(=O)c1ccccc1 (stereo partly drawn) | < 4.00 | 
12 | C=C1CCC2[C@](C)(CO)[C@H](O)CC[C@@]2(C)[C@@H]1CCOC(=O)c1cccnc1 (stereo partly drawn) | < 4.30 | 
13 | C=C1CCC2[C@](C)(CO)[C@H](O)CC[C@@]2(C)[C@@H]1CCOc1ccc2oc(-c3ccccc3)cc(=O)c2c1 (stereo partly drawn) | < 4.00 | 
14 | C=C1CCC2[C@](C)(CO)[C@H](O)CC[C@@]2(C)[C@@H]1CCn1ccnc1 (stereo partly drawn) | < 4.30 | 
15 | C=C1CCC2[C@](C)(CO)[C@H](O)CC[C@@]2(C)[C@@H]1CCOc1ccccc1O (stereo partly drawn) | 4.32 | 
16 | C=C1CCC2[C@](C)(CO)[C@H](O)CC[C@@]2(C)[C@@H]1CCOc1ccc(Br)cc1 (stereo partly drawn) | 4.40 | 
17 | C=C1CCC2[C@](C)(CO)[C@H](O)CC[C@@]2(C)[C@@H]1CCOc1cccc2ccccc12 (stereo partly drawn) | 4.35 | 
18 | C=C1CCC2[C@](C)(CO)[C@H](O)CC[C@@]2(C)[C@@H]1CCOc1ccc(-c2cc(=O)c3cc(C)ccc3o2)cc1 (stereo partly drawn) | < 4.00 | 
19 | C=C1CCC2[C@](C)(CO)[C@H](O)CC[C@@]2(C)[C@@H]1CCOc1ccc(Oc2ccccc2)cc1 (stereo partly drawn) | 4.89 | 
